For 29 compounds, GI50, IC50 and inhibition results are on record in ChEMBL document CHEMBL1152334, “Quassinoid inhibition of AP-1 function does not correlate with cytotoxicity or protein synthesis inhibition” (J Nat Prod, 2009).

Active and inactive are the calls of the source. The calls are words filed in the database; no cut-off is given here.

The nature of assay [1]: Growth inhibition of human NCI60 cells. In kind it is functional.
The nature of assay [2]: Inhibition of protein synthesis in cell-free extract of mouse Krebs2 cells by SDS-PAGE. In kind it is functional.
For the next assay, the system named is HeLa. The assay can be described thus: Inhibition of protein synthesis in human HeLa cells assessed as [35S]methionine incorporation into protein treated for 45 mins before [35S]methionine addition by Whatman paper analysis. The class given is functional, cell-based.
A short description of assay [3]: Growth inhibition of human AP-1 beta-lactamase reporter screening assay cells at 1 uM. To be noted: AP-1 reporter cells.
In assay [4] the target is Transcription factor Jun (Homo sapiens) (UniProt P05412). Nature of the assay: Inhibition of TPA-induced AP1 transfected in HEK293 cells assessed as inhibition of […] reporter activity at 0.1 to 10 uM treated 1 hr before TPA stimulation measured after 18 hrs by luciferase reporter gene assay. In kind it is cell-based. The gist of the method: (§1)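 HEK293 cells were grown in DMEM with 10% FBS at 37 °C and 5% CO2. They were transiently transfected with a luciferase reporter (0.1 µg/well); reporters were AP-1 (four TRE consensus copies from GCN4), NF-κB (five responsive-element copies) or SRE. After 24 h, medium went to DMEM with 0.2% FBS. Cells were pretreated 1 h with compound or DMSO, then given TPA 10 ng/mL for 18 h. Firefly luciferase was read from passive-lysis lysates, TPA alone = 100%, in quadruplicate.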

The next assay relates to HEK293. The assay can be described thus: Inhibition of TPA-induced NF-kappaB transfected in HEK293 cells at 0.1 to 10 uM treated 1 hr before TPA stimulation measured after 18 hrs by luciferase reporter gene assay. The class given is cell-based. Put shortly: as §1
The next assay concerns Nucleic Acid. The assay can be described thus: Inhibition of TPA-induced SRE transfected in HEK293 cells at 0.1 to 10 uM treated 1 hr before TPA stimulation measured after 18 hrs by luciferase reporter gene assay. The class given is cell-based. Put shortly:
as §1
(A reporter such as luciferase makes a cellular process visible.)

Chain of Transcription factor Jun (Homo sapiens) (P05412 whole entry): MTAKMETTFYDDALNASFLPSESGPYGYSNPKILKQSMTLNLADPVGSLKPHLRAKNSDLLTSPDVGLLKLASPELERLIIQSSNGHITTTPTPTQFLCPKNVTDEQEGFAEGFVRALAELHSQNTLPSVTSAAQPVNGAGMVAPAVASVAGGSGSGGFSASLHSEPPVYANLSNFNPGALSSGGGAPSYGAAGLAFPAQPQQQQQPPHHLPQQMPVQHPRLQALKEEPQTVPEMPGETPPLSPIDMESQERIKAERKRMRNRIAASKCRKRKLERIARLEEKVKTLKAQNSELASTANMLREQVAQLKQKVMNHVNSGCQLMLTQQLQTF

In the case of `COC(=O)[C@@]12OC[C@]34[C@H]([C@@H](O)C1O)[C@@]1(C)CC(=O)C(OC(=O)CC(C)C(F)(F)F)=C(C)[C@@H]1C[C@H]3OC(=O)[C@H](O)[C@H]42` (some centres undefined), in assay [1] (Homo sapiens, NCI60), the 50% growth inhibitory concentration (GI50) stood at 2900 nM.

The compound `C=C1[C@@H](O)[C@@]2(O)OC[C@@]34[C@H]1[C@@H](OC(=O)C/C=C/CCCCCCCC)C(=O)O[C@@H]3C[C@H]1C(C)=CC(=O)[C@@H](O)[C@]1(C)[C@@H]24` came in with a GI50 in assay [1] (Homo sapiens, NCI60) of 24 nM. In addition, the half-maximal inhibitory concentration (IC50) in assay [2] is less than 10000 nM; in the assay on HeLa it was more than 2000 nM.

As to `CC[C@@](O)(CC(=O)O[C@@H]1C(=O)O[C@@H]2C[C@@H]3C(C)=CC(=O)[C@H](O)[C@]3(C)[C@H]3[C@]4(O)OC[C@]32[C@@H]1[C@@H](C)[C@H]4O)C(C)C` [PENINSULARINONE], the concentration for 50% growth inhibition (GI50) in assay [1] (Homo sapiens, NCI60) is 1 nM.

For `COC(=O)[C@@]12OC[C@]34[C@H]([C@@H](O)C1O)[C@@]1(C)CC(=O)C(O)=C(C)[C@@H]1C[C@H]3OC(=O)[C@H](OC(=O)/C=C(/c1ccccc1)C(F)(F)F)[C@H]42` (some centres undefined), the GI50 in assay [1] (Homo sapiens, NCI60) is 3600 nM.

Turning to `CC[C@](C)(O)C(=O)O[C@H]1C(=O)O[C@@H]2C[C@H]3C(C)=CC(=O)[C@@H](O)[C@]3(C)[C@H]3[C@@]4(O)OC[C@]32[C@@H]1[C@@H](C)[C@H]4O` (stereo in doubt) [GLAUCARUBINONE], the concentration for 50% growth inhibition (GI50) in assay [1] was 21000 nM.

Consider `CC1=C[C@H](O)[C@@H](O)[C@]2(C)[C@H]3[C@@]4(O)OC[C@]35[C@H]([C@@H](C)[C@H]4O)[C@@H](O)C(=O)O[C@@H]5C[C@@H]12` [GLAUCARUBOL], for which, in assay [1] (Homo sapiens, NCI60), the GI50 worked out at 41000 nM. Further, the IC50 in assay [2] is more than 30000 nM; in the assay on HeLa, more than 2000 nM.

Regarding `CC1=CC(=O)[C@@H](O)[C@]2(C)[C@H]3[C@]4(O)OC[C@]35[C@H]([C@@H](C)[C@H]4O)[C@@H](O)C(=O)O[C@@H]5C[C@@H]12` [GLAUCARUBOLONE], growth in assay [1] (Homo sapiens, NCI60) was halved (GI50) at 290 nM. This lies in the sub-micromolar range.

As to `COC(=O)[C@@]12OC[C@]34[C@H]([C@H](O)[C@@H]1O)[C@@]1(C)CC(=O)C(OC(C)=O)=C(C)[C@H]1C[C@H]3OC(=O)[C@@H](OC(=O)C=C(C)C)[C@@H]24`, in assay [1] (Homo sapiens, NCI60), growth was halved (GI50) at 790 nM. This GI50 is about 2.7-fold higher than that of the compound before.

Regarding `COC(=O)[C@]12OC[C@]34[C@H]([C@@H](O)[C@@H]1O)[C@@]1(C)[C@H](O)C(=O)C=C(C)[C@@H]1C[C@H]3OC(=O)[C@H](OC(=O)CC(C)C)[C@@H]24` [ISOBRUCEIN A], halving of growth in assay [1] (Homo sapiens, NCI60) (GI50) required 17 nM. Compared with the last compound, the GI50 is about 46-fold lower.

Turning to `COC(=O)[C@@]12OC[C@]34[C@H]([C@@H](O)[C@@H]1O)[C@@]1(C)[C@H](O)C(=O)C=C(C)[C@@H]1C[C@H]3OC(=O)[C@H](OC(C)=O)[C@@H]24` [ISOBRUCEIN B], growth in assay [1] (Homo sapiens, NCI60) was halved (GI50) at 100 nM.

Take `CC(C)=CC(=O)O[C@@H]1[C@H]2C(C)=CC(=O)[C@@H](O)[C@]2(C)[C@H]2[C@@]3(O)OC[C@@]24[C@@H]1OC(=O)C[C@H]4[C@@H](C)[C@H]3O`: the GI50 in assay [1] (Homo sapiens, NCI60) is 19 nM.

In assay [1] (Homo sapiens, NCI60), `CC(C)=CC(=O)O[C@H]1C(=O)O[C@@H]2C[C@H]3C(C)=CC(=O)[C@@H](O)[C@]3(C)[C@H]3[C@@]4(O)OC[C@]32[C@@H]1[C@@H](C)[C@H]4O` yielded a concentration for 50% growth inhibition (GI50) of 21 nM. The GI50 values of the last two compounds are within 1.5-fold of each other.

Regarding `CC(=O)O[C@H]1C(=O)O[C@@H]2C[C@H]3C(C)=CC(=O)[C@@H](O)[C@]3(C)[C@H]3[C@]4(O)OC[C@]32[C@@H]1[C@@H](C)[C@H]4O` [HOLACANTHONE], the GI50 in assay [1] (Homo sapiens, NCI60) worked out at 30 nM.

For `CC1=CC(=O)[C@H](O)[C@@]2(C)[C@@H]1C[C@H]1OC(=O)C(OC(=O)CC3=CCCC3)[C@H]3[C@@H](C)[C@@H](O)[C@]4(O)OC[C@]13[C@@H]42` (some centres undefined), growth in assay [1] (Homo sapiens, NCI60) was halved (GI50) at 40000 nM.

The compound `CC(C)CC(=O)O[C@H]1C(=O)O[C@@H]2C[C@H]3[C@H](C)C(=O)C(O[C@@H]4O[C@H](CO)[C@@H](O)[C@H](O)[C@H]4O)=C[C@]3(C)[C@H]3[C@@H](O)[C@H](O)[C@]4(C(=O)O)OC[C@]32[C@@H]14` [BRUCEOSIDE E] yielded a GI50 in assay [1] (Homo sapiens, NCI60) of 52000 nM.

In assay [1] (Homo sapiens, NCI60), `COC(=O)[C@]12OC[C@]34[C@H]([C@@H](O)[C@@H]1O)[C@@]1(C)C=C5OC(=O)C=C5[C@@H](C)[C@@H]1C[C@H]3OC(=O)[C@H](OC(C)=O)[C@@H]24` [SERGEOLIDE] registered a concentration for 50% growth inhibition (GI50) of 3.8 nM. In addition, the figures for the 50% inhibitory concentration (IC50) (in assay [2]; in the assay on HeLa) were 70 nM and less than 1000 nM, respectively.

In assay [1] (Homo sapiens, NCI60), `COC(=O)[C@@]12OC[C@]34[C@H]([C@@H](O)[C@@H]1O)[C@@]1(C)CC(=O)C(O)=C(C)[C@@H]1C[C@H]3OC(=O)[C@H](OC(=O)/C=C(\C)C(C)C)[C@@H]24` [BRUCEANTIN] came in with a 50% growth inhibitory concentration (GI50) of 5 nM. The concentration for half-maximal inhibition (IC50) worked out at 410 nM in assay [2] and 51 nM with HeLa.

In turn, `CC[C@@H](C)C(=O)O[C@H]1C(=O)O[C@@H]2C[C@H]3C(C)=CC(=O)[C@@H](O)[C@]3(C)[C@H]3[C@@H](O)[C@H](O)[C@]4(C)OC[C@]32[C@@H]14` [SIMALIKALACTONE D] had a 50% growth inhibitory concentration (GI50) in assay [1] (Homo sapiens, NCI60) of 39 nM.

The compound `CC(=O)OC(C)(C)/C(C)=C/C(=O)O[C@H]1C(=O)O[C@@H]2C[C@H]3[C@H](C)C(=O)C(O[C@@H]4O[C@H](CO)[C@@H](O)[C@H](O)[C@H]4O)=C[C@]3(C)[C@H]3[C@@H](O)[C@H](O)[C@]4(C(=O)O)OC[C@]32[C@@H]14` [BRUCEOSIDE F] gave a GI50 in assay [1] (Homo sapiens, NCI60) of 74000 nM.

With `COC(=O)[C@@]12OC[C@]34[C@H]([C@@H](O)C1O)[C@@]1(C)CC(=O)C(OC(=O)/C=C(/c5ccccc5)C(F)(F)F)=C(C)[C@@H]1C[C@H]3OC(=O)[C@H](O)[C@H]42` (some centres undefined), in assay [1] (Homo sapiens, NCI60), the GI50 was 7400 nM.

Regarding `CC1=CC(=O)[C@H](O)[C@@]2(C)[C@@H]1C[C@H]1OC(=O)[C@@H](OC(=O)C(C)(C)CO)[C@@H]3[C@@H](C)[C@@H](O)[C@]4(O)OC[C@@]31[C@@H]42`, it took 95 nM to inhibit growth in assay [1] (Homo sapiens, NCI60) by half (GI50).

On to `COC(=O)[C@@]12OC[C@]34[C@H]([C@@H](O)[C@@H]1O)[C@@]1(C)C=C5OC(=O)C=C5[C@@H](C)[C@@H]1C[C@H]3OC(=O)[C@H](O)[C@@H]24`, for which the concentration for 50% growth inhibition (GI50) in assay [1] (Homo sapiens, NCI60) was 160 nM.

Turning to `C=C1[C@@H](O)[C@]2(O)OC[C@@]34[C@H]1[C@@H](OC(=O)C/C=C/CCCCCCCC)C(=O)O[C@@H]3C[C@H]1C(C)=CC(=O)[C@@H](O)[C@]1(C)[C@@H]24`, in assay [1] (Homo sapiens, NCI60), the 50% growth inhibitory concentration (GI50) was 24 nM.

Regarding `C/C=C(\C)C(=O)O[C@@H]1[C@H]2C(C)=CC(=O)[C@@H](O)[C@]2(C)[C@H]2[C@@]3(O)OC[C@]24[C@H]([C@@H](C)[C@H]3O)[C@@H](OC(C)=O)C(=O)O[C@H]14` [HANNOAENONE], it took 40 nM to inhibit growth in assay [1] (Homo sapiens, NCI60) by half (GI50).

Compound `CC[C@](C)(O)C(=O)O[C@H]1C(=O)O[C@@H]2C[C@H]3C(C)=CC(=O)[C@@H](O)[C@]3(C)[C@H]3[C@@]4(O)OC[C@]32[C@@H]1[C@@H](C)[C@H]4O` (stereo in doubt; 4) [GLAUCARUBINONE] yielded a GI50 in assay [1] of 1800 nM. Moreover, in assay [3], the inhibition at 1 µM was less than 25%. For the same compound, the IC50 in assay [2] was found to be 290 nM; in the assay on HeLa, 270 nM.

Consider `COC1=C[C@@H](C)[C@@H]2C[C@H]3OC(=O)C[C@H]4C(C)=C(OC)C(=O)[C@H]([C@@]2(C)C1=O)[C@@]34C` [QUASSIN], for which the inhibition result (in assay [4]; with HEK293; in the assay with Nucleic Acid) was “inactive” each time. For the same compound, the IC50 in assay [2] was more than 30000 nM; with HeLa, more than 2000 nM.

For `C=C1[C@@H](O)[C@@]2(O)OC[C@@]34[C@H]1[C@@H](OC(=O)C/C=C(\C)CCCCC)C(=O)O[C@@H]3C[C@H]1C(C)=CC(=O)[C@@H](O)[C@]1(C)[C@@H]24`, the GI50 in assay [1] (Homo sapiens, NCI60) came out at 1.5 nM.

Compound `COC(=O)[C@@]12OC[C@]34[C@H]([C@@H](O)C1O)[C@@]1(C)CC(=O)C(O)=C(C)[C@@H]1C[C@H]3OC(=O)[C@H](OC(=O)CC(C)C(F)(F)F)[C@H]42` (some centres undefined) displayed a GI50 in assay [1] (Homo sapiens, NCI60) of 28 nM.

As for `COC(=O)[C@]12OC[C@]34[C@H]([C@@H](O)[C@@H]1O)[C@@]1(C)CC(=O)C(O)=C(C)[C@@H]1C[C@H]3OC(=O)[C@H](OC(=O)C=C(C)C)[C@@H]24` [BRUSATOL], the inhibition result (in assay [4]; with HEK293; in the assay on Nucleic Acid) was “inactive” each time. The compound also displayed a 50% growth inhibitory concentration (GI50) in assay [1] (Homo sapiens, NCI60) of 260 nM. Besides, the figures for the IC50 (in assay [2]; in the assay on HeLa) were 230 nM and less than 1000 nM, respectively.

Usually GI50 stands for the concentration giving 50% growth inhibition. Low readings indicate greater sensitivity of the cells, high ones lower sensitivity of the cells. One may read the IC50 as the concentration at which inhibition is half-maximal. In general, inhibition refers to how much of the control response was suppressed.
